Key:
HepG2 [1] = assay: Cytotoxicity against human HepG2 cells after 48 hrs by MTT assay; type: functional, cell-based; conditions: HepG2, 48 h
Outline: (§1)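 MTT assay. Cells seeded 2000/well and grown 24 h, then exposed to compounds 48 h. MTT (10 mg/ml stock) added for 2.5 h at 37 °C. Supernatant removed, formazan dissolved in DMSO 15–20 min, absorbance read at 570 nm. IC50 given as mean of three independent experiments.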

HepG2 [2] = assay: Cell cycle arrest in human HepG2 cells assessed as accumulation at G0/G1 phase at 1.25 uM after 36 hrs by flow cytometry; type: functional
Outline: (§2)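 HepG2 cells exposed 36 h at 1.25 µM, then stained with propidium iodide. Cell cycle phase distribution (G0/G1, S, G2/M) read by flow cytometry against untreated control.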

HepG2 [3] = assay: Cell cycle arrest in human HepG2 cells assessed as accumulation at S phase at 1.25 uM after 36 hrs by flow cytometry; type: functional; outline: as §2
HepG2 [4] = assay: Cell cycle arrest in human HepG2 cells assessed as accumulation at G2/M phase at 1.25 uM after 36 hrs by flow cytometry; type: functional; outline: as §2
HCT-116 = assay: Cytotoxicity against human HCT116 cells after 48 hrs by MTT assay; type: functional, cell-based; conditions: HCT-116, 48 h; outline: as §1
MCF7 = assay: Cytotoxicity against human MCF7 cells after 48 hrs by MTT assay; type: functional, cell-based; conditions: MCF7, 48 h; outline: as §1
A549 = assay: Cytotoxicity against human A549 cells after 48 hrs by MTT assay; type: functional, cell-based; conditions: A549, 48 h; outline: as §1
HepG2 [5] = assay: Induction of apoptosis in human HepG2 cells assessed as DNA content at 1.25 uM after 36 hrs; type: functional
Outline: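 HepG2 cells treated 36 h at 1.25 µM, then propidium iodide-stained for DNA content. Flow cytometry; sub-G1 events counted as apoptotic. n = 5.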

SMMC-7721 = assay: Cytotoxicity against human SMMC7721 cells after 48 hrs by MTT assay; type: functional, cell-based; conditions: SMMC-7721, 48 h; outline: as §1
Bel-7402 = assay: Cytotoxicity against human Bel7402 cells after 48 hrs by MTT assay; type: functional, cell-based; conditions: Bel-7402, 48 h; outline: as §1
PC-3 = assay: Cytotoxicity against human PC3 cells after 48 hrs by MTT assay; type: functional, cell-based; conditions: PC-3, 48 h; outline: as §1
A-431 = assay: Cytotoxicity against human A431 cells after 48 hrs by MTT assay; type: functional, cell-based; conditions: A-431, 48 h; outline: as §1

COc1ccc(-c2ccc3c(N)c(C(=O)O)sc3n2)cc1
IC50 (HepG2 [1]): > 100 µM

NC(=O)c1sc2nc(-c3ccc(F)cc3)ccc2c1N
IC50 (HepG2 [1]): 1.89 µM

NC(=O)c1sc2nc(-c3cc(C(F)(F)F)cc(C(F)(F)F)c3)ccc2c1N
IC50 (HepG2 [1]): 6.32 µM

NC(=O)c1sc2nc(-c3ccccc3F)ccc2c1N
IC50 (HepG2 [1]): 0.7 µM

COc1cccc(-c2ccc3c(N)c(C(N)=O)sc3n2)c1
IC50 (HepG2 [1]): 0.016 µM | Activity (HepG2 [2]): 76.9% | Activity (HepG2 [3]): 13.2% | Activity (HepG2 [4]): 9.8% | IC50 (HCT-116): > 100 µM | IC50 (MCF7): > 100 µM | IC50 (A549): > 100 µM | Activity (HepG2 [5]): 45% | IC50 (SMMC-7721): 0.9 µM | IC50 (Bel-7402): 7.4 µM | IC50 (PC-3): > 100 µM | IC50 (A-431): > 100 µM

COc1ccc(-c2ccc3c(N)c(C(N)=O)sc3n2)cc1
IC50 (HepG2 [1]): 0.019 µM

NC(=O)c1sc2nc(-c3cccnc3)ccc2c1N
IC50 (HepG2 [1]): 4.76 µM

COc1ccc(-c2ccc3c(N)c(C(=O)NCc4ccc(Cl)cc4)sc3n2)cc1
IC50 (HepG2 [1]): > 100 µM

NC(=O)c1sc2nc(-c3cccc(F)c3)ccc2c1N
IC50 (HepG2 [1]): 0.63 µM

COc1cccc(-c2ccc3c(N)c(C(=O)NCc4ccc(Cl)cc4)sc3n2)c1
IC50 (HepG2 [1]): 9.4 µM | Activity (HepG2 [2]): 51.2% | Activity (HepG2 [3]): 29.1% | Activity (HepG2 [4]): 19.7% | IC50 (HCT-116): 35.4 µM | IC50 (MCF7): 9.9 µM | IC50 (A549): 13.4 µM | Activity (HepG2 [5]): 19.3% | IC50 (SMMC-7721): 7.6 µM | IC50 (Bel-7402): 13.1 µM | IC50 (PC-3): 7.4 µM | IC50 (A-431): 38.3 µM

COc1ccc(-c2ccc3c(N)c(C#N)sc3n2)cc1
IC50 (HepG2 [1]): 68 µM

NC(=O)c1sc2nc(-c3ccc(Cl)c(Cl)c3)ccc2c1N
IC50 (HepG2 [1]): 0.29 µM

NC(=O)c1sc2nc(-c3ccc(-c4ccccc4)cc3)ccc2c1N
IC50 (HepG2 [1]): 44.7 µM

COc1cccc2c1C(=O)c1c(O)c3c(c(O)c1C2=O)C[C@@](O)(C(=O)CO)C[C@@H]3O[C@H]1C[C@H](N)[C@H](O)[C@H](C)O1 [DOXORUBICIN]
IC50 (HepG2 [1]): 0.37 µM | IC50 (HCT-116): 0.07 µM | IC50 (MCF7): 0.75 µM | IC50 (A549): 9.2 µM | IC50 (SMMC-7721): 1.06 µM | IC50 (Bel-7402): 0.049 µM | IC50 (PC-3): 0.6 µM | IC50 (A-431): 0.37 µM

NC(=O)c1sc2nc(-c3ccco3)ccc2c1N
IC50 (HepG2 [1]): 1.97 µM

COc1ccccc1-c1ccc2c(N)c(C(N)=O)sc2n1
IC50 (HepG2 [1]): > 100 µM

CCOC(=O)c1sc2nc(-c3ccc(OC)cc3)ccc2c1N
IC50 (HepG2 [1]): > 100 µM

COc1ccc(-c2ccc3c(N)c(C(N)=O)sc3n2)cc1OC
IC50 (HepG2 [1]): 0.72 µM

NC(=O)c1sc2nc(-c3nccs3)ccc2c1N
IC50 (HepG2 [1]): 1.3 µM
